# High-throughput results from PubChem.
# In the library only some 1.6% were active in any assay of this set; here they are far more common.
# T cell modulator: T cell immune modulation candidate | 2C CD8+ T cell-vesicle binding, flow cytometry; hits give low values | response (vesicle binding), % at 7 µM | 0.068% of 330,000 active;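 active = response, share of CD8 T cells binding vesicles, and their 90th percentile fluorescence all below set limits, cut at about 80% in these data, passing the limit was not always enough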;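 also: values below 100% mean blocked vesicle binding to the CD8+ T cells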
#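 incubation = binding step 1.5 h, 37 °C, antibody labelling 20 min, ice | test system = 2C mouse CD8+ T cells | read-out basis = percent CD8+ FL2 mean versus row control | controls = Peptide-free naked vesicles (low) and QL9 vesicles with 0.7% DMSO vehicle (high) | detection = flow cytometry of vesicle-bound cells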
# Arr AP2 block: blocks beta-arrestin peptide binding to AP2 adaptin; 0.31% of 340,000 active; inhibition, % at 10 µM; FITC-arrestin peptide / GST-AP2 beads, flow cytometry; AP2 beta2 appendage carries R879A mutation; AID 504490;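 active = inhibition above a set limit, near 3 SD of compounds lacking own fluorescence, cut at about 54% in these data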;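 also: plate controls were DMSO wells for no effect and 5 µM unlabelled arrestin peptide for full effect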
#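 Measured by: flow cytometry, FL1 (488/535 nm); Material: AP2 appendage R879A on GSH beads; Evaluation: percent response; Timing: pre-incubation 12 min, peptide binding 1 h, room temperature; Also added: 50 nM FITC-arrestin peptide; Medium: PBS with 0.05% Tween 20 and 0.1% BSA.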
# GASC-1 inh: inhibitors of human GASC-1 (JMJD2C) demethylase. Q9H3R0. GST-JMJD2C(1-420) H3K9me3 demethylation, DELFIA europium. inhibition, % at 2.35 µM. 0.069% of 330,000 active. AID 2099;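 active = more than half of a compound's replicate wells show inhibition beyond 50%, single wells judged on their own value; inconclusive = some, but no more than half, of replicates pass 50% inhibition; inactive = no replicate passes 50% inhibition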;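 also: signal counts dimethyl H3K9 product captured on neutravidin plate; 0% = median of DMSO wells and 100% = 0.3 times that DMSO median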
# LANA-H2B inh: blocks KSHV LANA binding to histone H2A/H2B; Q9QR71; cell-free LANA-H2A/H2B peptide, fluorescence polarization; inhibition, % (no concentration beside the values); 0.6% of 320,000 active; in the data active = inhibition mostly above about 10%, no sharp cut-off; inactive = mostly below about 6.7%
# Pemphigus Ab inh: blocks pemphigus antibody binding to human desmoglein-3. P32926. DSG3-coupled beads, scFv-anti-DSG3-GFP binding, flow cytometry; hits give low values. binding (percent of control), % at 10 µM. 0.48% of 310,000 active;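 active = binding more than 3 SD below its plate's average and above zero; inconclusive = below that plate limit but binding exactly zero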;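 also: hits lower antibody fragment binding to DSG3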
# HDAC3 inhib: blocks human histone deacetylase 3 | recombinant HDAC3, fluorogenic peptide/trypsin coupled, fluorescence | inhibition, % at 8.3 µM | 0.15% of 320,000 active | AID 2718; in the data active = inhibition above about 26%, passing the limit was not always enough; inconclusive = no clear call, values can overlap the other calls
# Arr AP2 CP1: inhibitors of human beta-arrestin and AP2 interaction. shares compounds with Arr AP2 block. GST-AP2 beads, FITC arrestin peptide binding, flow cytometry; GST-fused beta2-adaptin appendage, R879A mutant. inhibition, % at 10 µM. 2% of 1,300 active. AID 504908;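 active = inhibition above a set limit, roughly 3 SD of non-fluorescent compound noise, cut at about 38% in these data; inactive = inhibition at or below that limit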;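 also: loss of bead fluorescence from 50 nM FITC arrestin peptide bound to appendage; 0% = negative control wells and 100% = excess unlabelled arrestin peptide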
# GST GSH counter: disrupts GST binding to glutathione beads, arrestin-AP2 artifact. shares compounds with Arr AP2 block. 2% of 1,300 active. inhibition, % at 10 µM. GST-fluorescein binding to GSH beads, fluorescence, counter-screen;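 active = inhibition above 50%, about 3 SD of the inhibition seen with non-fluorescent compounds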;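 also: fluorescein maleimide labelled GST captured on 4 micron glutathione beads; higher means more loss of bead fluorescence from quenching or blocked binding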
# Numbers without * were called inactive; u = inconclusive; x = no result given.
SMILES,T cell modulator,Arr AP2 block,GASC-1 inh,LANA-H2B inh,Pemphigus Ab inh,HDAC3 inhib,Arr AP2 CP1,GST GSH counter
COc1ccccc1-n1cnnc1SCC(=O)Nc1cccc(S(N)(=O)=O)c1,536,-4,3,5,x,-1,x,x
O=C(O)COc1ccc(=O)n(-c2ccccc2)n1,428,-8,7,2,x,-5,x,x
Cc1cccc(C)c1NC(=S)Nc1ccc(F)cc1,x,57*,-12,1,105,-8,3,-4
NS(=O)(=O)c1ccc(NC(=O)/C=C/c2cn(-c3ccccc3)nc2-c2cccc(Cl)c2)cc1,225,58*,1,1,119,-4,1,-7
COc1cccc2c1cc1c(=O)n(CC(=O)N3CCC(C)CC3)nc(C)n12,411,15,5,-1,104,-58,x,x
COc1ccc2cc(-c3cc(C(=O)OCC(=O)NC4CCS(=O)(=O)C4)c4ccccc4n3)ccc2c1 (stereo not drawn),329,106*,0,2,4.6*,-6,60*,188*
COC1OC2COC(c3ccccc3)OC2C(NC(C)=O)C1OC(C)=O (stereo not drawn),x,x,x,x,106,x,x,x
Cn1cc(C(=O)N/N=C/C2=C(N3CCOCC3)C(=C\c3ccccc3)/CC2)ccc1=O,966,1,-1,0,126,7,x,x
Cc1cccn2cc(-c3ccc(NC(=O)Cc4ccccc4)cc3)nc12,324,96*,35,-13,101,-1,-1,-1
CCO[C@H]1OC(C(=O)NCc2nc3ccccc3[nH]2)=C[C@@H](C)[C@@H]1CCCO,520,27,17,-1,102,4,x,x
O=C(NCC1CCCO1)c1cc(-c2ccccc2)nc2ccc(Br)cc12 (stereo not drawn),314,54*,1,-13,108,4,1,-5
CN(C)C(=O)c1cc(C(=O)c2ccc(F)cc2F)c[nH]1,619,11,4,-3,104,2,x,x
O=C(c1cccs1)N1C[C@H](O)[C@@H](n2cc(C3CC3)nn2)C[C@@H]1c1ccccc1,x,x,x,x,96,x,x,x
COc1cc(Cl)ccc1OCc1cc(C(=O)N(C)CCc2cnn(C)c2)no1,322,0,x,0,x,1,x,x
CCCN(CCC)S(=O)(=O)c1cccc(-c2csc(C)n2)c1,261,-6,5,0,93,12,x,x
COc1ccc(OC)c(C2C(C(=O)c3ccc(C)o3)=C(O)C(=O)N2c2cc(C)on2)c1 (stereo not drawn),458,59*,1,1,126,4,-1,-5
O=C(Nc1ccccc1C(=O)N/N=C/c1ccco1)c1ccccc1,149,-7,6,-1,99,-7,x,x
CCn1c(C)nc2cc(C(=O)NNC(=O)Nc3cccc(Cl)c3)ccc21,245,-3,-3,6,100,6,x,x
Cc1ccc(F)cc1CNC(=O)C1CCC(=O)N(CCc2ccccc2)C1 (stereo not drawn),267,2,-4,-2,97,-1,5,-2
CCOc1ccc(-c2csc(NC(=O)CSCC(=O)O)n2)c2ccccc12,126,62*,22,-12,94,6,7,0
c1ccc(Nc2cccc(Nc3ccccc3)n2)cc1,230,61*,24,-3,124,13,20,6
O=C(NC12CC3CC(CC(C3)C1)C2)c1ccc([N+](=O)[O-])o1,514,28,5,5,110,0,x,x
CCCCNS(=O)(=O)c1ccc(NC(=O)Cc2ccccc2[N+](=O)[O-])cc1,869,56*,-17,-10,100,1,1,1
O=C1/C(=C/c2ccco2)SC(=S)N1CC1CCCO1 (stereo not drawn),173,5,9,-2,93,14,x,x
Cc1cc(C(=O)OCC(=O)NCCc2ccccc2)c2ccccc2n1,371,54*,-1,2,103,-1,4,1
SMILES,T cell modulator,Arr AP2 block,GASC-1 inh,LANA-H2B inh,Pemphigus Ab inh,HDAC3 inhib,Arr AP2 CP1,GST GSH counter
CCn1c(C(=O)NCCCc2ccccc2)cc2sccc21,330,58*,4,3,99,6,4,0
O=C(CC12CC3CC(CC(C3)C1)C2)Nc1ccccc1N1CCOCC1,273,12,-6,8,96,6,x,x
CC(=O)N(C)c1ccc(NC(=O)C(Sc2ccccc2)c2ccccc2)cc1 (stereo not drawn),439,45,30,-2,101,2,x,x
CCOC(=O)C1CCN(S(=O)(=O)c2cccc(C(=O)Nc3ccccc3)c2)CC1,0,24,5,0,x,0,x,x
CCCCC(=O)Nc1nc2c(OC)cc([N+](=O)[O-])cc2s1,338,55*,12,2,x,6,-12,-10
CCC1CCCCN1C(=O)COc1c(Br)cc(Br)c2cccnc12 (stereo not drawn),299,3,-8,2,103,-3,x,x
CSc1ccccc1C(=O)Nc1ccc(C)c(C)c1,410,54*,102*,1,x,3,-9,-8
Cc1ccc(S(=O)(=O)N2CCN(CC(=O)NCC3(N4CCOCC4)CCCCC3)CC2)cc1,x,-5,x,x,103,x,x,x
Cc1ccccc1NC(=O)Nc1cnccn1,357,15,-29,1,100,-5,6,-6
CN(c1ccc(OCC(=O)N2CCN(c3ccc(F)cc3)CC2)cc1)S(=O)(=O)c1cccs1,431,16,-4,-3,104,-3,x,x
CCC(O)C1CCN(C(=O)c2cc(COc3ccc(F)cc3F)on2)CC1 (stereo not drawn),591,-22,3,x,97,x,x,x
COC(=O)[C@]1(Cc2ccccc2)N[C@H](CN(C)S(=O)(=O)c2ccc(C)cc2)[C@@H]2C(=O)N(Cc3ccccc3)C(=O)[C@@H]21,193,9,6,2,92,4,x,x
O=C(COc1ccc(Br)cc1Cl)NNC(=O)c1ccccc1,275,3,x,x,104,x,x,x
COc1ccc(NC(=O)/C(C#N)=C\C=C\c2ccco2)cc1,139,72*,0,3,93,-1,-11,2
CN(C1CCCCC1)S(=O)(=O)c1ccc(=S)[nH]c1,508,-8,2,8,112,-2,x,x
Cc1nc2ccc(NC(=S)NC3CCCCC3)cc2nc1C,277,55*,20,3,97,0,1,-7
COc1ccc(CC(=O)N2CCC(n3nccc3NC(=O)C3CCOC3)CC2)cc1 (stereo not drawn),193,64*,0,-2,x,-8,-13,7
CN(C(=O)COC(=O)c1cc(S(=O)(=O)N2CCOCC2)ccc1Cl)C1CCS(=O)(=O)C1 (stereo not drawn),230,-10,1,2,102,4,x,x
Cc1ccc(S(=O)(=O)Nc2cc(Cl)c(O)cc2C)cc1,772,58*,-2,0,95,3,4,-4
